In assay [1] the test system is Oryctolagus cuniculus. The experiment in a line: Minimum effective dose level to give significant blood pressure lowering effect in normotensive rabbits after administering intravenously. The class given is functional. The conditions noted are these: iv; for minimal effective dose: read-out: MED. A digest of the protocol: (§1)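 Conscious rabbits held in a stock. After 30 min, a 30-min control recording was taken, then drug was given into an ear vein and recording continued for 120 min. Mean arterial pressure (electrically damped) and heart rate were averaged at 10-min intervals over 120 min. The dose was adjusted to the minimum giving p < 0.05 lowering; in practice a ≥10 mmHg mean fall was significant. Vehicle: saline with 2% Emulphor EL-620.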

The subject of assay [2] is Rattus norvegicus. The experiment in a line: Percentage blood pressure lowering in spontaneously hypertensive rats within 3 hr of intraperitoneal administration at 50 mg/kg. The class given is functional. An outline of the steps: (§2)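 Male Wistar/Kyoto SHR, about 6 months old, 300–400 g, housed four per cage with chow and water ad libitum. Drug given ip as a suspension in saline with 2% Emulphor EL-620. Systolic pressure was measured indirectly, mostly with photoelectric sensors at 25 °C, and earlier by a modified Friedman–Freed method with 30–45 s warming at 32 °C. Reported value: maximum % lowering within 3 h, mean ± SE.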

The subject of assay [3] is Rattus norvegicus. The assay can be described thus: Percentage blood pressure lowering in spontaneously hypertensive rats within 3 hr of intraperitoneal administration at 50 mg/kg; Not statistically significant. The class given is functional. An outline of the steps: as §2
For assay [4], the system named is Rattus norvegicus. The assay can be described thus: Percentage blood pressure lowering in spontaneously hypertensive rats within 3 hr of intraperitoneal administration at 2 mg/kg. In kind it is functional. A digest of the protocol:
as §2

For assay [5], the system named is Rattus norvegicus. The experiment in a line: Percentage blood pressure lowering in spontaneously hypertensive rats within 3 hr of intraperitoneal administration at 25 mg/kg. In kind it is functional. A digest of the protocol:
as §2

Assay [6] has as its system Rattus norvegicus. The assay can be described thus: Percentage blood pressure lowering in spontaneously hypertensive rats within 3 hr of intraperitoneal administration at 1.0 mg/kg. In kind it is functional. A digest of the protocol:
as §2

Assay [7] has as its system Oryctolagus cuniculus. The experiment in a line: Mean blood pressure lowering in normotensive rabbits over 2 hr of intravenous administration at 0.125 mg/kg.
Assay [8] relates to Oryctolagus cuniculus. The assay can be described thus: Mean blood pressure lowering in normotensive rabbits over 2 h of intravenous administration at 0.008 mg/kg.
For assay [9], the system named is Rattus norvegicus. The experiment in a line: Percentage blood pressure lowering in spontaneously hypertensive rats within 3 hr of intraperitoneal administration at 0.5 mg/kg. The class given is functional. An outline of the steps:
as §2

In assay [10] the test system is Rattus norvegicus. The assay can be described thus: Percentage blood pressure lowering in spontaneously hypertensive rats within 3 hr of intraperitoneal administration at 20 mg/kg; Not statistically significant. In kind it is functional. An outline of the steps:
as §2

For assay [11], the system named is Rattus norvegicus. The experiment in a line: Percentage blood pressure lowering in spontaneously hypertensive rats within 3 hr of intraperitoneal administration at 10 mg/kg. The class given is functional. An outline of the steps:
as §2

The test system of assay [12] is Rattus norvegicus. The experiment in a line: Percentage blood pressure lowering in spontaneously hypertensive rats within 3 hr of intraperitoneal administration at 5 mg/kg. In kind it is functional. An outline of the steps:
as §2

Assay [13] concerns Rattus norvegicus. The experiment in a line: Percentage blood pressure lowering in spontaneously hypertensive rats within 3 hr of intraperitoneal administration at 20 mg/kg. In kind it is functional. An outline of the steps:
as §2

In assay [14] the test system is Oryctolagus cuniculus. The experiment in a line: Minimum effective dose level to give significant blood pressure lowering effect in normotensive rabbits after administering intravenously; NA denotes not active at 2.5 mg/kg. The class given is functional, organism-based. The arrangement: dose 2.5 mg/kg. A digest of the protocol:
as §1

Activity calls are given as the source filed them. No cut-off for these calls is given here.

`COc1cc2c(cc1OC)S(C)(=O)=NC(Nc1ccccc1)=N2.Cl` (configuration not stated): in [1], the minimal effective dose came out at 1 mg/kg. For the same molecule, the BP decrease in assay [2] amounted to 19.9%.

On to `COc1cc2c(cc1OC)S(C)(=O)=NC(N1CCN(C)CC1)=N2.Cl.Cl` (configuration not stated), for which, in assay [1], the minimal effective dose came to 5 mg/kg. Moreover, the BP decrease in [2] is recorded as 19.7%.

As to `CNC1=Nc2cc(OC)c(OC)cc2S(C)(=O)=N1.Cl` (configuration not stated), the minimal effective dose in assay [1] was found to be 0.16 mg/kg. In assay [3], the BP decrease came out at 11.3%.

On to `COc1cc2c(cc1OC)S(C)(=O)=NC(N1CCNCC1)=N2.Cl.Cl` (configuration not stated), for which, in assay [1], the minimal effective dose is 10 mg/kg. Further, the BP decrease in assay [3] was found to be 9.1%.

As to `CCN(CC)C1=Nc2cc(OC)c(OC)cc2S(C)(=O)=N1.Cl` (configuration not stated), the minimal effective dose in [1] came out at 0.04 mg/kg. Further, in assay [4], the BP decrease stood at 37.3%.

Consider `COc1cc2c(cc1OC)S(C)(=O)=NC(N1CCC(c3ccccc3)CC1)=N2.Cl` (configuration not stated), for which the minimal effective dose in [1] was 0.16 mg/kg. The BP decrease in assay [2] amounted to 30.2%.

As for `COc1cc2c(cc1OC)S(C)(=O)=NC(N1CCN(c3ccccc3)CC1)=N2.Cl.Cl` (configuration not stated), the BP decrease in assay [5] came to 30.8%. Besides, in assay [1], the minimal effective dose turned out to be 0.625 mg/kg.

Consider `CCS1(=O)=NC(N2CCN(C(=O)c3ccco3)CC2)=Nc2cc(OC)c(OC)cc21.Cl` (configuration not stated), for which, in assay [1], the minimal effective dose stood at 2.5 mg/kg. For the same molecule, the BP decrease in assay [2] is listed as 18.2%.

As to `COc1cc2c(cc1OC)S(C)(=O)=NC(NC(C)C)=N2.Cl` (configuration not stated), the minimal effective dose in assay [1] was 2.5 mg/kg. Further, the BP decrease in assay [2] came out at 17.7%.

Regarding `COc1cc2c(cc1OC)S(C)(=O)=NC(N1CCN(C(=O)c3nnc(SC)o3)CC1)=N2.Cl` (configuration not stated), in [1], the minimal effective dose was determined as 0.2 mg/kg. Further, the BP decrease in [6] is listed as 14%.

For `COc1cc2c(cc1OC)S(C)(=O)=NC(N1CCCCC1)=N2.Cl` (configuration not stated), the minimal effective dose in [1] was 1.25 mg/kg. The BP decrease in assay [3] worked out at 17.1%.

`COc1cc2c(cc1OC)S(C)(=O)=NC(N1CCC(O)(c3ccccc3)CC1)=N2.Cl` (configuration not stated): the BP decrease in [2] worked out at 21.4%.

For the molecule `CCOc1cc2c(cc1OCC)S(C)(=O)=NC(N1CCN(C(=O)c3ccco3)CC1)=N2.Cl` (configuration not stated), the minimal effective dose in assay [1] was 2.5 mg/kg. Besides, the BP decrease in assay [2] came out at 16.4%.

With `COc1cc2c(cc1OC)S(C)(=O)=NC(N1CCC(C(=O)c3ccccc3)CC1)=N2.Cl` (configuration not stated), in assay [4], the BP decrease amounted to 25.8%.

As to `COc1cc2c(cc1OC)S(=O)(C(C)C)=NC(N1CCN(C(=O)c3ccco3)CC1)=N2.Cl` (configuration not stated), the BP decrease in [2] is 34.3%.

Consider `COc1cc2c(cc1OC)S(C)(=O)=NC(N1CCN(C(=O)c3ccco3)CC1)=N2.Cl` (configuration not stated), for which the BP decrease came to 24.8 mmHg in assay [7], 11.9 mmHg in assay [8] and 28.8% in [9].

The molecule `COc1cc2nc(N3CCN(C(=O)c4ccco4)CC3)nc(N)c2cc1OC.Cl` [PRAZOSIN HYDROCHLORIDE] gave an MED in [1] of 0.025 mg/kg. Further, in assay [9], the BP decrease was found to be 14.7%.

On to `COc1cc2c(cc1OC)S(=O)(c1ccccc1)=NC(N1CCN(C(=O)c3ccco3)CC1)=N2.Cl` (configuration not stated), for which the minimal effective dose in assay [1] turned out to be 1.25 mg/kg. Also, in [2], the BP decrease came to 26.1%.

On to `COc1cc2c(cc1OC)S(C)(=O)=NC(N1CCC(n3c(O)nc4ccccc43)CC1)=N2.Cl` (configuration not stated), for which, in assay [1], the minimal effective dose was found to be 2.5 mg/kg. Besides, the BP decrease in assay [2] worked out at 22.5%.

`COc1cc2c(cc1OC)S(C)(=O)=NC(NCc1ccccc1)=N2.Cl` (configuration not stated): in assay [1], the minimal effective dose amounted to 1.25 mg/kg. Besides, in assay [2], the BP decrease is 28.9%.

For the molecule `COc1cc2c(cc1OC)S(C)(=O)=NC(N1CCC(C#N)(c3ccccc3)CC1)=N2.Cl` (configuration not stated), the BP decrease in [3] was 1.6%.

In the case of `COc1cc2c(cc1OC)S(C)(=O)=NC(N1CCCN(C(=O)c3ccco3)CC1)=N2.Cl` (configuration not stated), in [10], the BP decrease is -1%. For the same molecule, the minimal effective dose in [1] stood at 1.25 mg/kg.

In the case of `COc1cc2c(c(OC)c1OC)S(C)(=O)=NC(N1CCN(C(=O)c3ccco3)CC1)=N2.Cl` (configuration not stated), in assay [1], the minimal effective dose was 0.04 mg/kg. For the same molecule, the BP decrease in [2] came to 20.6%.

As for `COc1cc2c(cc1OC)S(C)(=O)=NC(N1CCC(C(O)c3ccccc3)CC1)=N2.Cl` (configuration not stated), the minimal effective dose in assay [1] stood at 0.008 mg/kg. In [11], the BP decrease was 40.9%.

As to `COc1cc2c(cc1OC)S(C)(=O)=NC(N1CCC(O)CC1)=N2.Cl` (configuration not stated), the minimal effective dose in assay [1] came to 0.625 mg/kg. The BP decrease in assay [12] is given as 56.9%.

Take `COc1cc2c(cc1OC)S(C)(=O)=NC(N1CCC(OC(C)=O)CC1)=N2.Cl` (configuration not stated): the minimal effective dose in [1] is 0.25 mg/kg. Besides, in [13], the BP decrease was determined as 43%.

Take `COc1cc2c(cc1OC)S(C)(=O)=NC(N1CCN(C(=O)c3ccccc3)CC1)=N2.Cl` (configuration not stated): in assay [1], the minimal effective dose came to 0.312 mg/kg. In addition, the BP decrease in assay [2] is recorded as 25.5%.

As to `COc1cc2c(cc1OC)S(C)(=O)=NC(N1CCN(Cc3ccccc3)CC1)=N2.Cl.Cl` (configuration not stated), the minimal effective dose in [1] was found to be 2.5 mg/kg. Moreover, the BP decrease in [2] is reported as 32.9%.

Regarding `COc1cc2c(cc1OC)S(C)(=O)=NC(N(C)C)=N2.Cl` (configuration not stated), in [1], the minimal effective dose came to 0.125 mg/kg. Further, the BP decrease in assay [2] is 24.8%.

As to `CS1(=O)=NC(N2CCN(C(=O)c3ccco3)CC2)=Nc2cc3c(cc21)OCO3.Cl` (configuration not stated), in assay [14], the BP decrease result is “inactive”. The BP decrease in assay [2] was found to be 18.2%.

The values above are taken from ChEMBL document CHEMBL1121468, “Synthesis and blood pressure lowering activity of 3-(substituted-amino)-1,2,4-benzothiadiazine 1-oxide derivatives” (1980).
